In ChEMBL document CHEMBL2146466, “Evaluation of dimerization-inhibitory activities of cyclic peptides containing a β-hairpin loop sequence of the EGF receptor” (2012):
Activity calls are given as the source filed them. The rule behind the calls is not given here. Where a SMILES comes first, the peptide text is derived from it.

What follows are molecules tested against Epidermal growth factor receptor (Homo sapiens) (UniProt P00533) (assay: Inhibition of human recombinant EGF receptor dimerization expressed in A431 cells at 10 uM after 10 mins by immunoblotting analysis relative to control). Details: A-431.
Epidermal growth factor receptor (Homo sapiens), sequence (P00533 whole entry): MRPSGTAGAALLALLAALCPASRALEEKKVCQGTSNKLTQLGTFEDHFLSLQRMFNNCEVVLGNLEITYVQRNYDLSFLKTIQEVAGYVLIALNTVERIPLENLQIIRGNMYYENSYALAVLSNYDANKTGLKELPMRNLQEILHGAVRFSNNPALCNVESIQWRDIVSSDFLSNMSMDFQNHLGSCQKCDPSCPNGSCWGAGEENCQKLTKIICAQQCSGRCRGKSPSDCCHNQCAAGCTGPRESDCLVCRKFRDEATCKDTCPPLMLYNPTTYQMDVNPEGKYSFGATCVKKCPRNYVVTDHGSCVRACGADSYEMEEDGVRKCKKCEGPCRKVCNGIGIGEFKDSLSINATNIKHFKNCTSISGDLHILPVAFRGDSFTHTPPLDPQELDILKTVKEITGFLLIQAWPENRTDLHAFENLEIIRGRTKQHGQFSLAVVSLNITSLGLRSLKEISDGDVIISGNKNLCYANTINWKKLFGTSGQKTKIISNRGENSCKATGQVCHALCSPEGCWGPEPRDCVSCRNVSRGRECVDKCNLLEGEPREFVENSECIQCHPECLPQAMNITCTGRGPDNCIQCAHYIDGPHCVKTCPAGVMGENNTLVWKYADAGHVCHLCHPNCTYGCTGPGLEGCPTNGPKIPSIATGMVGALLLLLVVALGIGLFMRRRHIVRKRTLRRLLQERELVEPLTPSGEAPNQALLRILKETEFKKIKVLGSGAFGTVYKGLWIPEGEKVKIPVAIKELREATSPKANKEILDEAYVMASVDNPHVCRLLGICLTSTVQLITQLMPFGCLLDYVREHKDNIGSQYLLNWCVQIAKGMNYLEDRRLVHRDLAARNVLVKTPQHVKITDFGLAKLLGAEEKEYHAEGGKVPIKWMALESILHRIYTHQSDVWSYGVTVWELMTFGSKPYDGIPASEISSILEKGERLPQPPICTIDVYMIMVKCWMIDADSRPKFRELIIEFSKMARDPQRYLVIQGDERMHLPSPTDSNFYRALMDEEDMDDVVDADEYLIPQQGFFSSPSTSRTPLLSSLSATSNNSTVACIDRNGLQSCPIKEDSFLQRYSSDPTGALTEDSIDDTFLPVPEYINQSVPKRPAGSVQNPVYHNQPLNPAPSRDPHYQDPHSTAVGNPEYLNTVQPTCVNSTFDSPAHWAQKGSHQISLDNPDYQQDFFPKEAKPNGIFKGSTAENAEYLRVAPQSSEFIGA
Assay type: cell-based
Method in brief: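 Confluent A431 cells were solubilized in 20 mM HEPES pH 7.4 with 1% Triton X-100, 10% glycerol, 1 mM EGTA and 1 mM PMSF, and the extract was spun at 250,000×g. Supernatant at 2 µg/µL protein was pre-treated 60 min with 10 µM peptide, then given 0.21 µM human EGF for 10 min. Cross-linking was with 1 mM BS³ for 10 min, quenched with glycine. Dimer and monomer were resolved by SDS-PAGE and anti-EGFR immunoblot, with ECL quantification. Dimer without peptide was set to 1.0; mean ± SD of at least three experiments in duplicate.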

SMILES | inhibition
CSCC[C@@H]1NC(=O)[C@H](CCC(N)=O)NC(=O)[C@H](Cc2ccc(O)cc2)NC(=O)[C@H]([C@@H](C)O)NC(=O)[C@H]([C@@H](C)O)NC(=O)[C@@H]2CCCN2C(=O)[C@H](CC(N)=O)NC(=O)[C@H](Cc2ccc(O)cc2)NC(=O)[C@@H](NC(=O)[C@H](CCSC)NC(=O)[C@H](CC(C)C)NC(=O)[C@@H]2CCCN2)CSSC[C@@H](C(=O)O)NC1=O (HELM PEPTIDE1{P.L.M.C.Y.N.P.T.T.Y.Q.M.C}$PEPTIDE1,PEPTIDE1,4:R3-13:R3$$$V2.0) | Active
CSCC[C@@H]1NC(=O)[C@H](CCC(N)=O)NC(=O)[C@H](Cc2ccc(O)cc2)NC(=O)[C@H]([C@@H](C)O)NC(=O)[C@H]([C@@H](C)O)NC(=O)[C@@H]2CCCN2C(=O)[C@H](CC(N)=O)NC(=O)[C@H](C)NC(=O)[C@@H](N)CSSC[C@@H](C(=O)O)NC1=O (HELM PEPTIDE1{C.A.N.P.T.T.Y.Q.M.C}$PEPTIDE1,PEPTIDE1,1:R3-10:R3$$$V2.0) | inactive
CSCC[C@@H]1NC(=O)[C@H](CCC(N)=O)NC(=O)[C@H](Cc2ccc(O)cc2)NC(=O)[C@H]([C@@H](C)O)NC(=O)[C@H]([C@@H](C)O)NC(=O)[C@@H]2CCCN2C(=O)[C@H](CC(N)=O)NC(=O)[C@H](Cc2ccc(O)cc2)NC(=O)[C@H](CC(C)C)NC(=O)[C@H](CCSC)NC(=O)[C@H](CC(C)C)NC(=O)[C@@H]2CCCN2C(=O)[C@@H]2CCCN2C(=O)[C@@H](N)CSSC[C@@H](C(=O)O)NC(=O)CNC(=O)[C@H](CCC(=O)O)NC(=O)[C@@H]2CCCN2C(=O)[C@H](C(C)C)NC(=O)[C@H](CC(=O)O)NC1=O (HELM PEPTIDE1{C.P.P.L.M.L.Y.N.P.T.T.Y.Q.M.D.V.P.E.G.C}$PEPTIDE1,PEPTIDE1,1:R3-20:R3$$$V2.0) | Active
CSCC[C@@H]1NC(=O)[C@H](CCC(N)=O)NC(=O)[C@H](Cc2ccc(O)cc2)NC(=O)[C@H]([C@@H](C)O)NC(=O)[C@H]([C@@H](C)O)NC(=O)[C@@H]2CCCN2C(=O)[C@H](CC(N)=O)NC(=O)[C@H](Cc2ccc(O)cc2)NC(=O)[C@H](CC(C)C)NC(=O)[C@H](CCSC)NC(=O)[C@@H](N)CSSC[C@@H](C(=O)O)NC(=O)[C@H](C(C)C)NC(=O)[C@H](CC(=O)O)NC1=O (HELM PEPTIDE1{C.M.L.Y.N.P.T.T.Y.Q.M.D.V.C}$PEPTIDE1,PEPTIDE1,1:R3-14:R3$$$V2.0) | Active
CSCC[C@@H]1NC(=O)[C@H](CCC(N)=O)NC(=O)[C@H](Cc2ccc(O)cc2)NC(=O)[C@H]([C@@H](C)O)NC(=O)[C@H]([C@@H](C)O)NC(=O)[C@@H]2CCCN2C(=O)[C@H](CC(N)=O)NC(=O)[C@H](Cc2ccc(O)cc2)NC(=O)[C@H](CC(C)C)NC(=O)[C@H](CCSC)NC(=O)[C@H](CC(C)C)NC(=O)[C@@H](N)CSSC[C@@H](C(=O)O)NC(=O)[C@H](CCC(=O)O)NC(=O)[C@@H]2CCCN2C(=O)[C@H](C(C)C)NC(=O)[C@H](CC(=O)O)NC1=O (HELM PEPTIDE1{C.L.M.L.Y.N.P.T.T.Y.Q.M.D.V.P.E.C}$PEPTIDE1,PEPTIDE1,1:R3-17:R3$$$V2.0) | Active
CSCC[C@@H]1NC(=O)[C@H](CCC(N)=O)NC(=O)[C@H](Cc2ccc(O)cc2)NC(=O)[C@H]([C@@H](C)O)NC(=O)[C@H]([C@@H](C)O)NC(=O)[C@@H]2CCCN2C(=O)[C@H](CC(N)=O)NC(=O)[C@H](Cc2ccc(O)cc2)NC(=O)[C@@H](N)CSSC[C@@H](C(=O)N[C@H](C(=O)O)C(C)C)NC1=O (HELM PEPTIDE1{C.Y.N.P.T.T.Y.Q.M.C.V}$PEPTIDE1,PEPTIDE1,1:R3-10:R3$$$V2.0) | inactive
CSCC[C@@H]1NC(=O)[C@H](CCC(N)=O)NC(=O)[C@H](Cc2ccc(O)cc2)NC(=O)[C@H]([C@@H](C)O)NC(=O)[C@H]([C@@H](C)O)NC(=O)[C@@H]2CCCN2C(=O)[C@H](CC(N)=O)NC(=O)[C@H](Cc2ccc(O)cc2)NC(=O)[C@@H](N)CSSC[C@@H](C(=O)N[C@H](C(=O)N[C@@H](CC(N)=O)C(=O)N2CCC[C@H]2C(=O)N[C@@H](CCC(=O)O)C(=O)O)C(C)C)NC1=O (HELM PEPTIDE1{C.Y.N.P.T.T.Y.Q.M.C.V.N.P.E}$PEPTIDE1,PEPTIDE1,1:R3-10:R3$$$V2.0) | inactive
CC(C)C[C@H](N)C(=O)N[C@H]1CSSC[C@@H](C(=O)N[C@@H](CC(=O)O)C(=O)O)NC(=O)[C@H](CCC(N)=O)NC(=O)[C@H](Cc2ccc(O)cc2)NC(=O)[C@H]([C@@H](C)O)NC(=O)[C@H]([C@@H](C)O)NC(=O)[C@@H]2CCCN2C(=O)[C@H](CC(N)=O)NC1=O (HELM PEPTIDE1{L.C.N.P.T.T.Y.Q.C.D}$PEPTIDE1,PEPTIDE1,2:R3-9:R3$$$V2.0) | inactive
CSCC[C@@H]1NC(=O)[C@H](CCC(N)=O)NC(=O)[C@H](Cc2ccc(O)cc2)NC(=O)[C@H]([C@@H](C)O)NC(=O)[C@H]([C@@H](C)O)NC(=O)[C@@H]2CCCN2C(=O)[C@H](CC(N)=O)NC(=O)[C@H](Cc2ccc(O)cc2)NC(=O)[C@@H](N)CSSC[C@@H](C(=O)N[C@H](C(=O)N[C@@H](CC(N)=O)C(=O)O)C(C)C)NC1=O (HELM PEPTIDE1{C.Y.N.P.T.T.Y.Q.M.C.V.N}$PEPTIDE1,PEPTIDE1,1:R3-10:R3$$$V2.0) | inactive
CSCC[C@@H]1NC(=O)[C@H](CCC(N)=O)NC(=O)[C@H](Cc2ccc(O)cc2)NC(=O)[C@H]([C@@H](C)O)NC(=O)[C@H]([C@@H](C)O)NC(=O)[C@@H]2CCCN2C(=O)[C@H](CC(N)=O)NC(=O)[C@H](Cc2ccc(O)cc2)NC(=O)[C@@H](NC(=O)[C@H](CCSC)NC(=O)[C@@H](N)CC(C)C)CSSC[C@@H](C(=O)O)NC1=O (HELM PEPTIDE1{L.M.C.Y.N.P.T.T.Y.Q.M.C}$PEPTIDE1,PEPTIDE1,3:R3-12:R3$$$V2.0) | Active

What follows are molecules tested against Epidermal growth factor receptor (Homo sapiens) (UniProt P00533) (assay: Human recombinant EGF receptor dimer amount expressed in A431 cells at 10 uM after 10 mins by immunoblotting analysis relative to control). Details: A-431.

SMILES | residual activity
CSCC[C@@H]1NC(=O)[C@H](CCC(N)=O)NC(=O)[C@H](Cc2ccc(O)cc2)NC(=O)[C@H]([C@@H](C)O)NC(=O)[C@H]([C@@H](C)O)NC(=O)[C@@H]2CCCN2C(=O)[C@H](CC(N)=O)NC(=O)[C@H](Cc2ccc(O)cc2)NC(=O)[C@H](CC(C)C)NC(=O)[C@@H](N)CSSC[C@@H](C(=O)O)NC1=O (HELM PEPTIDE1{C.L.Y.N.P.T.T.Y.Q.M.C}$PEPTIDE1,PEPTIDE1,1:R3-11:R3$$$V2.0) | 80%
C[C@@H](O)[C@@H]1NC(=O)[C@H]([C@@H](C)O)NC(=O)[C@@H]2CCCN2C(=O)[C@H](CC(N)=O)NC(=O)[C@H](Cc2ccc(O)cc2)NC(=O)[C@@H](N)CSSC[C@@H](C(=O)O)NC(=O)[C@H](CC[S+](C)[O-])NC(=O)[C@H](CCC(N)=O)NC(=O)[C@H](Cc2ccc(O)cc2)NC1=O (some centres undefined) (HELM PEPTIDE1{C.Y.N.P.T.T.Y.Q.[CS(=O)CC[C@H](N[*:1])C(=O)[*:2]].C}$PEPTIDE1,PEPTIDE1,1:R3-10:R3$$$V2.0) | 73%
C[C@@H]1NC(=O)[C@H](CCC(N)=O)NC(=O)[C@H](Cc2ccc(O)cc2)NC(=O)[C@H]([C@@H](C)O)NC(=O)[C@H]([C@@H](C)O)NC(=O)[C@@H]2CCCN2C(=O)[C@H](CC(N)=O)NC(=O)[C@H](Cc2ccc(O)cc2)NC(=O)[C@@H](N)CSSC[C@@H](C(=O)O)NC1=O (HELM PEPTIDE1{C.Y.N.P.T.T.Y.Q.A.C}$PEPTIDE1,PEPTIDE1,1:R3-10:R3$$$V2.0) | 73%
CCCC[C@@H]1NC(=O)[C@H](CCC(N)=O)NC(=O)[C@H](Cc2ccc(O)cc2)NC(=O)[C@H]([C@@H](C)O)NC(=O)[C@H]([C@@H](C)O)NC(=O)[C@@H]2CCCN2C(=O)[C@H](CC(N)=O)NC(=O)[C@H](Cc2ccc(O)cc2)NC(=O)[C@@H](N)CSSC[C@@H](C(=O)O)NC1=O (HELM PEPTIDE1{C.Y.N.P.T.T.Y.Q.[Nle].C}$PEPTIDE1,PEPTIDE1,1:R3-10:R3$$$V2.0) | 73%
C[C@@H](O)[C@@H]1NC(=O)[C@H]([C@@H](C)O)NC(=O)[C@@H]2CCCN2C(=O)[C@H](CC(N)=O)NC(=O)[C@H](Cc2ccc(O)cc2)NC(=O)[C@@H](N)CSSC[C@@H](C(=O)O)NC(=O)[C@H](CCC(N)=O)NC(=O)[C@H](CCC(N)=O)NC(=O)[C@H](Cc2ccc(O)cc2)NC1=O (HELM PEPTIDE1{C.Y.N.P.T.T.Y.Q.Q.C}$PEPTIDE1,PEPTIDE1,1:R3-10:R3$$$V2.0) | 73%
CSCC[C@@H]1NC(=O)[C@H](CCC(N)=O)NC(=O)[C@H](Cc2ccc(O)cc2)NC(=O)[C@H]([C@@H](C)O)NC(=O)[C@H]([C@@H](C)O)NC(=O)[C@@H]2CCCN2C(=O)[C@H](CC(N)=O)NC(=O)[C@H](Cc2ccc(O)cc2)NC(=O)[C@@H](N)CSSC[C@@H](C(=O)O)NC(=O)[C@H](CC(=O)O)NC1=O (HELM PEPTIDE1{C.Y.N.P.T.T.Y.Q.M.D.C}$PEPTIDE1,PEPTIDE1,1:R3-11:R3$$$V2.0) | 80%
CSCC[C@@H]1NC(=O)[C@H](CCC(N)=O)NC(=O)[C@H](Cc2ccc(O)cc2)NC(=O)[C@H]([C@@H](C)O)NC(=O)[C@H]([C@@H](C)O)NC(=O)[C@@H]2CCCN2C(=O)[C@H](CC(N)=O)NC(=O)[C@H](Cc2ccc(O)cc2)NC(=O)[C@H](CC(C)C)NC(=O)[C@@H](N)CSSC[C@@H](C(=O)O)NC(=O)[C@H](CC(=O)O)NC1=O (HELM PEPTIDE1{C.L.Y.N.P.T.T.Y.Q.M.D.C}$PEPTIDE1,PEPTIDE1,1:R3-12:R3$$$V2.0) | 80%
CSCC[C@@H]1NC(=O)[C@H](CCC(N)=O)NC(=O)[C@H](Cc2ccc(O)cc2)NC(=O)[C@H]([C@@H](C)O)NC(=O)[C@H]([C@@H](C)O)NC(=O)[C@@H]2CCCN2C(=O)[C@H](CC(N)=O)NC(=O)[C@H](Cc2ccc(O)cc2)NC(=O)[C@@H](NC(=O)[C@@H](N)CCSC)CSSC[C@@H](C(=O)O)NC1=O (HELM PEPTIDE1{M.C.Y.N.P.T.T.Y.Q.M.C}$PEPTIDE1,PEPTIDE1,2:R3-11:R3$$$V2.0) | 64%
CC(C)C[C@@H]1NC(=O)[C@H](CCC(N)=O)NC(=O)[C@H](Cc2ccc(O)cc2)NC(=O)[C@H]([C@@H](C)O)NC(=O)[C@H]([C@@H](C)O)NC(=O)[C@@H]2CCCN2C(=O)[C@H](CC(N)=O)NC(=O)[C@H](Cc2ccc(O)cc2)NC(=O)[C@@H](N)CSSC[C@@H](C(=O)O)NC1=O (HELM PEPTIDE1{C.Y.N.P.T.T.Y.Q.L.C}$PEPTIDE1,PEPTIDE1,1:R3-10:R3$$$V2.0) | 73%
